Key:
[1] = biological target: T1, Sodium-dependent serotonin transporter (Homo sapiens, UniProt P31645); assay: Displacement of [125I]RTI-55 from human SERT expressed in HEK293 cells; format: cell-based
Procedure, shortened: (§1)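 Membranes from HEK293 cells expressing hDAT or hSERT, grown to 80% confluence, lysed in 2 mM HEPES/1 mM EDTA, spun and resuspended in 0.32 M sucrose. About 10–15 µg protein preincubated 10 min with compound in Krebs-HEPES pH 7.4 (0.1% DMSO final). Filtered on GF/C. Non-specific binding: 5 µM mazindol (DAT) or 5 µM imipramine (SERT). Duplicates, 2–3 experiments, IC50 converted to Ki by Cheng-Prusoff.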

[2] = biological target: T2, Sodium-dependent noradrenaline transporter (Homo sapiens, UniProt P23975); assay: Displacement of [125I]RTI-55 from human NET expressed in HEK293 cells; format: cell-based
[3] = biological target: D(1A) dopamine receptor (Homo sapiens, UniProt P21728); assay: Inhibitory activity against dopamine D1
[4] = biological target: T3, 5-hydroxytryptamine receptor 1A (Homo sapiens, UniProt P08908); assay: Inhibitory activity against 5HT1A
T3 sequence (P08908 whole entry): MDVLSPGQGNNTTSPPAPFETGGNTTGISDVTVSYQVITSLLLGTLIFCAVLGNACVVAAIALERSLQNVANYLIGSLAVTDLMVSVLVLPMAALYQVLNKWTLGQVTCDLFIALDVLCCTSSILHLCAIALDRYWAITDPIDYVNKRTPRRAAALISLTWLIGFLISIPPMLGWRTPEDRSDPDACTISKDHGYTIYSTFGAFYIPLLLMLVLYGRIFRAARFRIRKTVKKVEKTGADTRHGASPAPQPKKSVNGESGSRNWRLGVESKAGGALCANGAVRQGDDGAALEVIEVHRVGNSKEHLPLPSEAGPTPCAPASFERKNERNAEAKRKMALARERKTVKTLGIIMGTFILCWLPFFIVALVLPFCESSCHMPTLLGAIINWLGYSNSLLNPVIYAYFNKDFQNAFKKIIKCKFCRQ

[5] = biological target: D(2) dopamine receptor (Homo sapiens, UniProt P14416); assay: Inhibitory activity against dopamine D2
[6] = biological target: T4, Sodium-dependent dopamine transporter (Homo sapiens, UniProt Q01959); assay: Displacement of [125I]RTI-55 from human DAT expressed in HEK293 cells; format: cell-based; procedure, shortened: as §1
[7] = biological target: T2, Sodium-dependent noradrenaline transporter; assay: Inhibition of [3H] norepinephrine uptake into human NET expressed in HEK293 cells; format: functional, cell-based
[8] = biological target: T1, Sodium-dependent serotonin transporter; assay: Inhibition of [3H] serotonin uptake into human SERT expressed in HEK293 cells; format: functional, cell-based
Procedure, shortened: (§2)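 Confluent HEK293 cells expressing hDAT or hSERT, scraped into Krebs-HEPES. Preincubated 10 min at 25°C with compound (0.1% DMSO final). Uptake started with [3H]dopamine or [3H]serotonin (20 nM final) and stopped after 10 min by filtration on PEI-soaked GF/C filters. Non-specific uptake: 5 µM mazindol (DAT) or 5 µM imipramine (SERT). IC50 from triplicate 6-concentration curves, 2–3 independent determinations.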

[9] = biological target: T4, Sodium-dependent dopamine transporter; assay: Inhibition of [3H] dopamine uptake into human DAT expressed in HEK293 cells; format: functional, cell-based; procedure, shortened: as §2
[10] = biological target: T5, 5-hydroxytryptamine receptor 2C (Homo sapiens, UniProt P28335); assay: Inhibitory activity against 5HT1C
T5 sequence (P28335 whole entry): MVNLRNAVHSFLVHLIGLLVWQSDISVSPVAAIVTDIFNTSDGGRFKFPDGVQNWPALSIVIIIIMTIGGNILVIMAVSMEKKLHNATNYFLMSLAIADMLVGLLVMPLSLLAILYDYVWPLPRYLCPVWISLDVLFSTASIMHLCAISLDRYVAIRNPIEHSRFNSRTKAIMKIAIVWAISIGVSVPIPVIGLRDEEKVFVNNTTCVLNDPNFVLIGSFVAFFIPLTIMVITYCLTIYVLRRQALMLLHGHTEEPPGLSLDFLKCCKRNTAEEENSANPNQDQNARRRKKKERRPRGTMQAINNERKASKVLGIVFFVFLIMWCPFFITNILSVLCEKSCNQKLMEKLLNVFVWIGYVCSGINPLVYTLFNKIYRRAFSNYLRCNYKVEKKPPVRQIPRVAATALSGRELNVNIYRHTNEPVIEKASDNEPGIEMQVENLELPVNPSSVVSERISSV

[11] = biological target: 5-hydroxytryptamine receptor 1B (Homo sapiens, UniProt P28222); assay: Inhibitory activity against 5HT1B
[12] = biological target: D(3) dopamine receptor (Homo sapiens, UniProt P35462); assay: Inhibitory activity against dopamine D3
D(3) dopamine receptor, sequence (P35462 whole entry): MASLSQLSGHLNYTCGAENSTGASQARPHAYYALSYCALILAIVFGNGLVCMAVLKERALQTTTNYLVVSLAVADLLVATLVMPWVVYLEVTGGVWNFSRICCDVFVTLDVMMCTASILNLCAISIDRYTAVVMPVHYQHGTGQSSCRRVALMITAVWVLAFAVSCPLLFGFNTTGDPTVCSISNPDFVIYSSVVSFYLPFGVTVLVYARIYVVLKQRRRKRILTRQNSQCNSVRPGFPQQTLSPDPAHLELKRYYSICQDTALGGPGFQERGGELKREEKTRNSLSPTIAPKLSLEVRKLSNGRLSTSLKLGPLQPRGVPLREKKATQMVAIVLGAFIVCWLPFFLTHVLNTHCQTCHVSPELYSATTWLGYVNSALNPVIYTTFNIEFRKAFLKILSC

T1 sequence (P31645 whole entry): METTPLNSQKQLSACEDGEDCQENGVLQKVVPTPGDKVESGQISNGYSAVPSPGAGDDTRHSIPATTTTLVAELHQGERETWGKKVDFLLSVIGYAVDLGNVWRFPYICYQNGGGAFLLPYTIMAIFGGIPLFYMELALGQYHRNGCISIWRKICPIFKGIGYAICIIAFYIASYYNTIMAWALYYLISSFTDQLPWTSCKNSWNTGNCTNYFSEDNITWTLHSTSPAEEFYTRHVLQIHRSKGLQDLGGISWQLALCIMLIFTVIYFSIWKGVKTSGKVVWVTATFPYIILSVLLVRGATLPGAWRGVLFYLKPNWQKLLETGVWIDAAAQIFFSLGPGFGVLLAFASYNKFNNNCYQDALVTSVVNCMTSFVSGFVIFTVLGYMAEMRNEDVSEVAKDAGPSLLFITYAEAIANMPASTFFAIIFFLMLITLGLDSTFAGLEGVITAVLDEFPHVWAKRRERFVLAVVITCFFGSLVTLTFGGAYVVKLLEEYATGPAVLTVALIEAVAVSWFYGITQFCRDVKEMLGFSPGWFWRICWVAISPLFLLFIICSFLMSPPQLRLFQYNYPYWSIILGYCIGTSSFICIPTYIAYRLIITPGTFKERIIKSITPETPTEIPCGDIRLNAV
T2 sequence (P23975 whole entry): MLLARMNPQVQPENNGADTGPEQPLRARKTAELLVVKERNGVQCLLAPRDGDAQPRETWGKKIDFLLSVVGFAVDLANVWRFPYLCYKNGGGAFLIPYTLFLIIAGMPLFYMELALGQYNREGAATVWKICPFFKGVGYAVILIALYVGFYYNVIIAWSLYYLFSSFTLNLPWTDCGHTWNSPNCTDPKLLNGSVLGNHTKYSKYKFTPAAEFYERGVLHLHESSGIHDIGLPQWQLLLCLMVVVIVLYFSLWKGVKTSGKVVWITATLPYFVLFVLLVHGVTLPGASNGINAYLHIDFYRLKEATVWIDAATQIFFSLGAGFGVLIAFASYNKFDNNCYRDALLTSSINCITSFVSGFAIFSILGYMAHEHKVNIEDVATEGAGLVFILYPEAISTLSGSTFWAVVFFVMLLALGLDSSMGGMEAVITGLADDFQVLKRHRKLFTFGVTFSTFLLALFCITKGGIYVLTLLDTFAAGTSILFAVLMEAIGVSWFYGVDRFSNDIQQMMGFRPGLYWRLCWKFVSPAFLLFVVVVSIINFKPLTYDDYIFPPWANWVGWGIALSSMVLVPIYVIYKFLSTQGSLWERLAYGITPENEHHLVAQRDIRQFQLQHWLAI
5-hydroxytryptamine receptor 1B, sequence (P28222 whole entry): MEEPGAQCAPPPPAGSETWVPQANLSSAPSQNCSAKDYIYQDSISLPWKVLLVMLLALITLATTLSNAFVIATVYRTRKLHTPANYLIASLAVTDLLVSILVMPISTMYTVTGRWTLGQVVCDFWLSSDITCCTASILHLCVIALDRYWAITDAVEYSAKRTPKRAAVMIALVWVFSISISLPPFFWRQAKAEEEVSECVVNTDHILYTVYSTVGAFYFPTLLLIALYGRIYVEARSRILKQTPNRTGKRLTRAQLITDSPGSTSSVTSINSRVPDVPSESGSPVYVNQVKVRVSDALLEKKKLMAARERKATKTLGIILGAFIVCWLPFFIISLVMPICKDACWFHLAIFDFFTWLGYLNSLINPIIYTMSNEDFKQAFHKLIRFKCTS
D(1A) dopamine receptor, sequence (P21728 whole entry): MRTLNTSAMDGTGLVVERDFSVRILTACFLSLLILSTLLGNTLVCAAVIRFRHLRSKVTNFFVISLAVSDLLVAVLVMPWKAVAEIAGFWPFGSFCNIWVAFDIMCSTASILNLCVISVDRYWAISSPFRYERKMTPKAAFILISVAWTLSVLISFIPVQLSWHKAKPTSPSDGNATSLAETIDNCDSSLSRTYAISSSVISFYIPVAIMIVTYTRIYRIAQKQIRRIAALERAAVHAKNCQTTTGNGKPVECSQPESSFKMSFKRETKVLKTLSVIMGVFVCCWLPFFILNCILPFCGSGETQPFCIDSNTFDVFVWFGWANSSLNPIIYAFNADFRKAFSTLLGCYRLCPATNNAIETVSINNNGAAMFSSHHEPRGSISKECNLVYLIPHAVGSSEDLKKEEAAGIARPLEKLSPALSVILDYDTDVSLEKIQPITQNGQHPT
T4 sequence (Q01959 whole entry): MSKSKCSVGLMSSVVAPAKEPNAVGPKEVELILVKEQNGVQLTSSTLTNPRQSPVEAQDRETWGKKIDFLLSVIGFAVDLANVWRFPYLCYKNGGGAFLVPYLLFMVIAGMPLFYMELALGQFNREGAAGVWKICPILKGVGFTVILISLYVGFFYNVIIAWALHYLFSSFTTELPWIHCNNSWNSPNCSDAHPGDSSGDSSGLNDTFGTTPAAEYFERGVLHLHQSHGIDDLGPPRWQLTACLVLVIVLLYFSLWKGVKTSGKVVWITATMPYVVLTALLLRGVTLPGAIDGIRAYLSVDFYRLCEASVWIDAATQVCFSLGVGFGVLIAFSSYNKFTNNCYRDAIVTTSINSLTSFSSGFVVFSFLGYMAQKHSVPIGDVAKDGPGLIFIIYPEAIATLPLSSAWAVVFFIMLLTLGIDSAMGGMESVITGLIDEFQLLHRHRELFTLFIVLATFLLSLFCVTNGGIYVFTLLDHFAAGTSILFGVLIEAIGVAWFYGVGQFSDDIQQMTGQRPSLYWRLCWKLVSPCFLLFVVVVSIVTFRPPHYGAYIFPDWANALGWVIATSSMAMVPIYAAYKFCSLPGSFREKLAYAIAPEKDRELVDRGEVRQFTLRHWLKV
D(2) dopamine receptor, sequence (P14416 whole entry): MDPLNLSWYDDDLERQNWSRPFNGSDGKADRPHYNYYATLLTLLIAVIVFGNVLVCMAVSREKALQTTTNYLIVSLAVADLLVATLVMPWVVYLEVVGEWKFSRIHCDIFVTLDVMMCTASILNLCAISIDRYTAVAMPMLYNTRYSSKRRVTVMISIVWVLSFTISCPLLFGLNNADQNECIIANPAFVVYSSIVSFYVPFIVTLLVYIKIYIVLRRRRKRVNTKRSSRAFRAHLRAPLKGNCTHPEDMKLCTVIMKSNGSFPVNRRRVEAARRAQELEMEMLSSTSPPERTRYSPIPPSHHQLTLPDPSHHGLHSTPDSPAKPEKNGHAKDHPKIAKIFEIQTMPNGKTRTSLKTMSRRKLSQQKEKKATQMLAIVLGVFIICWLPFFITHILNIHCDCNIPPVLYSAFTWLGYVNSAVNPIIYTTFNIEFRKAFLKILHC

| SMILES | Ki [1] [nM] | Ki [2] [nM] | IC50 [3] [nM] | IC50 [4] [nM] | IC50 [5] [nM] | Ki [6] [nM] | IC50 [7] [nM] | IC50 [8] [nM] | IC50 [9] [nM] | IC50 [10] [nM] | IC50 [11] [nM] | IC50 [12] [nM] |
| --- | --- | --- | --- | --- | --- | --- | --- | --- | --- | --- | --- | --- |
| CCCC(C(=O)c1ccccc1C)N1CCCC1 (stereo unspecified) | 3720 | 425 | > 10000 | > 10000 | > 10000 | 59.7 | 19.7 | 2020 | 63 | > 10000 | > 10000 | > 10000 |
| CCCC(C(=O)c1ccc(OC)cc1)N1CCCC1 (stereo unspecified) | 4080 | 2600 | > 10000 | > 10000 | > 10000 | 329 | 235 | 2430 | 283 | > 10000 | > 10000 | > 10000 |
| CCCC(C(=O)c1ccc(-c2cccs2)cc1)N1CCCC1 (stereo unspecified) | 3320 | 370 | > 10000 | > 10000 | > 10000 | 460 | 263 | 1960 | 539 | > 10000 | > 10000 | > 10000 |

— ChEMBL document CHEMBL1138144 (J Med Chem, 2006)
